Assay results reported in ChEMBL document CHEMBL4152320, “Discovery and development of novel salicylate synthase (MbtI) furanic inhibitors as antitubercular agents” (Eur J Med Chem, 2018).
The source made the active and inactive calls. The rule behind the calls is not given here.

Experiments:
[1] = test system: Mycobacterium tuberculosis variant bovis BCG; assay: Inhibition of Mycobacterium bovis BCG salicylate synthase assessed as removal of iron after 15 days by CAS assay
Outline: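 Same BCG culture in chelated Sauton's with compound, 15 days at 37 °C. Supernatant mixed 1:1 with Universal CAS solution, 10 min room temperature, A630 read; siderophore units = (Ar − As)/Ar × 100, Ar being blank medium with CAS.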

[2] = test system: Mycobacterium tuberculosis variant bovis BCG; assay: Inhibition of Mycobacterium bovis BCG salicylate synthase assessed as reduction in mycobactin production after 15 days
Outline: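 M. bovis BCG grown in 7H9, subcultured in chelated Sauton's, diluted 1:1000 into chelated Sauton's with sub-lethal compound concentrations; 15 days at 37 °C. Pelleted cells extracted in ethanol overnight, 0.1 M FeCl3 in ethanol added until colour stable, 1 h room temperature; mycobactins isolated and quantified.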

O=C(O)c1ccc(-c2ccc([N+](=O)[O-])cc2)o1
inhibition [1]: Dose-dependent effect
inhibition [2]: Active
